Results published in ChEMBL document CHEMBL1126568, “Nucleosides and nucleotides. 122. 2'-C-cyano-2'-deoxy-1-beta-D-arabinofuranosylcytosine and its derivatives. A new class of nucleoside with a broad antitumor spectrum” (J Med Chem, 1993).

Key:
Mus musculus [1] = assay: Weight change in M5076 mouse reticulum cell sarcoma after administration at 400 mg/kg orally; format: functional; settings: route oral
How it was run: (§1)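 Female BDF₁ mice with subcutaneous axillary M5076 (10⁶ cells), oral dosing on days 1, 4, 7, 10, 13 and 16 in saline or 5% DMA/0.5% CMC. Body weight change (g) = mean weight on day 20 minus mean weight on day 1.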

[2] = system: KATO III stomach cancer cell line; assay: Tested in vitro against KATO-III human stomach adenocarcinoma; format: functional, cell-based
How it was run: (§2)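 MTT growth assay: 2 × 10³ cells/well exposed to compound or left untreated for 72 h. MTT then added for 4 h more; formazan dissolved in DMSO and OD read at 540 nm. % inhibition = [1 − OD sample/OD control] × 100. IC₅₀ (μM) is the concentration giving 50% growth inhibition. Single-concentration inhibition measured at 100 μg/mL.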

Mus musculus [3] = assay: Tested for 60-day survivors after administration at 200 mg/kg orally in M5076 mouse reticulum cell sarcoma; format: functional; settings: route oral
How it was run: (§3)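 Female BD2F1 mice were implanted s.c. with 1 × 10^6 M5076 cells and dosed orally on days 1, 4, 7, 10, 13 and 16. Vehicle was saline or 5% DMA in 0.5% CMC. Groups had six mice (three at 400 mg/kg), with nine untreated controls. The number of mice alive at 60 days was counted.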

Mus musculus [4] = assay: Weight change in M5076 mouse reticulum cell sarcoma after administration at 200 mg/kg orally; format: functional; settings: route oral; how it was run: as §1
SW48 = assay: Tested in vitro against SW-48 human colon adenocarcinoma; format: functional, cell-based; how it was run: as §2
Mus musculus [5] = assay: Percent inhibition against M5076 mouse reticulum cell sarcoma after administration at 400 mg/kg orally on day 20; format: functional; settings: M5076, 480 h, route oral
How it was run: (§4)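 M5076 cells (10⁶ viable, counted by Trypan blue exclusion) implanted subcutaneously into the axillary region of female BDF₁ mice. Drug given orally on days 1, 4, 7, 10, 13 and 16 after inoculation, in saline or in 5% dimethylacetamide/0.5% carboxymethyl cellulose. Six mice per group (three at 400 mg/kg); untreated controls, nine mice. Tumor volume = 0.5 × length × width²; inhibition (%) = (1 − Vt/Vc) × 100 on day 20.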

A-375 = assay: Tested in vitro against A-375 cell line human melanoma; format: functional, cell-based; how it was run: as §2
Mus musculus [6] = assay: Percent inhibition against M5076 mouse reticulum cell sarcoma after administration at 300 mg/kg orally on day 20; format: functional; settings: M5076, 480 h, route oral; how it was run: as §4
Mus musculus [7] = assay: Tested for 60-day survivors after administration at 400 mg/kg orally in M5076 mouse reticulum cell sarcoma; format: functional; settings: route oral; how it was run: as §3
Mus musculus [8] = assay: Tested for 60-day survivors after administration at 100 mg/kg orally in M5076 mouse reticulum cell sarcoma; format: functional; settings: route oral; how it was run: as §3
HOS-TE85 = assay: Tested in vitro against MNNG/HOS cell line human osteosarcoma; format: functional, cell-based; how it was run: as §2
MKN-45 = assay: Tested in vitro against MKN-45 human stomach adenocarcinoma; format: functional, cell-based; settings: MKN-45, Stomach; how it was run: as §2
Mus musculus [9] = assay: Percent treated was determined after administration at 400 mg/kg orally; format: functional; settings: route oral
How it was run: (§5)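 Female BDF₁ mice bearing subcutaneous M5076 (10⁶ cells, axillary). Oral dosing in saline or 5% DMA/0.5% CMC on days 1, 4, 7, 10, 13 and 16. Groups of six (three at 400 mg/kg), nine untreated controls. T/C (%) = median survival day of treated/median survival day of untreated controls × 100; 60-day survivors also recorded.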

Mus musculus [10] = assay: Percent treated was determined after administration at 300 mg/kg orally; format: functional; settings: route oral; how it was run: as §5
PC-9 = assay: Tested in vitro against PC-9 human lung adenocarcinoma; format: functional, cell-based; how it was run: as §2
Mus musculus [11] = assay: Percent treated was determined after administration at 100 mg/kg orally; format: functional; settings: route oral; how it was run: as §5
Mus musculus [12] = assay: Percent inhibition against M5076 mouse reticulum cell sarcoma after administration at 200 mg/kg orally on day 20; format: functional; settings: M5076, 480 h, route oral; how it was run: as §4
PC-13 = assay: Tested in vitro against PC-13 human lung large cell carcinoma; format: functional, cell-based; how it was run: as §2
HT-1080 = assay: Tested in vitro against HT1080 cell line human fibrosarcoma; format: functional, cell-based; how it was run: as §2
Mus musculus [13] = assay: Tested for 60-day survivors after administration at 300 mg/kg orally in M5076 mouse reticulum cell sarcoma; format: functional; settings: route oral; how it was run: as §3
COLO 320 = assay: Tested in vitro against colo-320 human colon adenocarcinoma; format: functional, cell-based; settings: COLO 320, Colon; how it was run: as §2
Mus musculus [14] = assay: Weight change in M5076 mouse reticulum cell sarcoma after administration at 300 mg/kg orally; format: functional; settings: route oral; how it was run: as §1
MCF7 = assay: Tested in vitro against MCF-7 human breast adenocarcinoma; format: functional, cell-based; how it was run: as §2
L1210 = assay: Tested in vitro inhibitory activity against murine leukemia L1210; format: functional, cell-based; settings: Mus musculus; how it was run: as §2
Mus musculus [15] = assay: Weight change in M5076 mouse reticulum cell sarcoma after administration at 100 mg/kg orally; format: functional; settings: route oral; how it was run: as §1
PC-8 = assay: Tested in vitro against PC-8 human lung adenocarcinoma; format: functional, cell-based; how it was run: as §2
OST = assay: Tested in vitro against OST human osteosarcoma; format: functional, cell-based; how it was run: as §2
Mus musculus [16] = assay: Percent inhibition against M5076 mouse reticulum cell sarcoma after administration at 100 mg/kg orally on day 20; format: functional; settings: M5076, 480 h, route oral; how it was run: as §4
Mus musculus [17] = assay: Percent treated was determined after administration at 200 mg/kg orally; format: functional; settings: route oral; how it was run: as §5
[18] = Tested in vitro inhibitory activity against human oral epidermoid carcinoma KB cells; format: functional, cell-based; how it was run: as §2
ST-KM-1 = assay: Tested in vitro against ST-KM human stomach adenocarcinoma; format: functional, cell-based; settings: ST-KM-1, Stomach; how it was run: as §2
KKLS = assay: Tested in vitro against KKLS human stomach adenocarcinoma; format: functional, cell-based; how it was run: as §2
QG-95 = assay: Tested in vitro against QG-95 human squamous cell carcinoma; format: functional, cell-based; how it was run: as §2
Mus musculus [19] = assay: Percent treated was determined after administration at 500 mg/kg orally; format: functional; settings: route oral; how it was run: as §5
Mus musculus [20] = assay: Percent treated was determined after administration at 750 mg/kg orally; format: functional; settings: route oral; how it was run: as §5
Mus musculus [21] = assay: Percent inhibition against M5076 mouse reticulum cell sarcoma after administration at 750 mg/kg orally on day 20; format: functional; settings: M5076, 480 h, route oral; how it was run: as §4
Mus musculus [22] = assay: Percent inhibition against M5076 mouse reticulum cell sarcoma after administration at 250 mg/kg orally on day 20; format: functional; settings: M5076, 480 h, route oral; how it was run: as §4
Mus musculus [23] = assay: Weight change in M5076 mouse reticulum cell sarcoma after administration at 250 mg/kg orally; format: functional; settings: route oral; how it was run: as §1
Mus musculus [24] = assay: Weight change in M5076 mouse reticulum cell sarcoma after administration at 750 mg/kg orally; format: functional; settings: route oral; how it was run: as §1
Mus musculus [25] = assay: Weight change in M5076 mouse reticulum cell sarcoma after administration at 500 mg/kg orally; format: functional; settings: route oral; how it was run: as §1
Mus musculus [26] = assay: Percent inhibition against M5076 mouse reticulum cell sarcoma after administration at 500 mg/kg orally on day 20; format: functional; settings: M5076, 480 h, route oral; how it was run: as §4
Mus musculus [27] = assay: Percent treated was determined after administration at 250 mg/kg orally; format: functional; settings: route oral; how it was run: as §5
Mus musculus [28] = assay: Percent treated was determined after administration at 125 mg/kg orally; format: functional; settings: route oral; how it was run: as §5
Mus musculus [29] = assay: Tested for 60-day survivors after administration at 250 mg/kg orally in M5076 mouse reticulum cell sarcoma; format: functional; settings: route oral; how it was run: as §3
Mus musculus [30] = assay: Tested for 60-day survivors after administration at 500 mg/kg orally in M5076 mouse reticulum cell sarcoma; format: functional; settings: route oral; how it was run: as §3
Mus musculus [31] = assay: Percent treated was determined after administration at 62.5 mg/kg orally; format: functional; settings: route oral; how it was run: as §5
Mus musculus [32] = assay: Weight change in M5076 mouse reticulum cell sarcoma after administration at 62.5 mg/kg orally; format: functional; settings: route oral; how it was run: as §1
Mus musculus [33] = assay: Tested for 60-day survivors after administration at 750 mg/kg orally in M5076 mouse reticulum cell sarcoma; format: functional; settings: route oral; how it was run: as §3
Mus musculus [34] = assay: Tested for 60-day survivors after administration at 125 mg/kg orally in M5076 mouse reticulum cell sarcoma; format: functional; settings: route oral; how it was run: as §3
Mus musculus [35] = assay: Percent inhibition against M5076 mouse reticulum cell sarcoma after administration at 62.5 mg/kg orally on day 20; format: functional; settings: M5076, 480 h, route oral; how it was run: as §4
Mus musculus [36] = assay: Weight change in M5076 mouse reticulum cell sarcoma after administration at 125 mg/kg orally; format: functional; settings: route oral; how it was run: as §1
Mus musculus [37] = assay: Tested for 60-day survivors after administration at 62.5 mg/kg orally in M5076 mouse reticulum cell sarcoma; format: functional; settings: route oral; how it was run: as §3
Mus musculus [38] = assay: Percent inhibition against M5076 mouse reticulum cell sarcoma after administration at 125 mg/kg orally on day 20; format: functional; settings: M5076, 480 h, route oral; how it was run: as §4

Compound `Cl.N#C[C@H]1[C@H](O)[C@@H](CO)O[C@H]1n1ccc(N)nc1=O` has a Weight change (Mus musculus [1]) of 1.1 g, an IC50 [2] of 55.6 µM and a Survivors (Mus musculus [3]) of 2. For the same compound, the Weight change (Mus musculus [4]) was 2 g, the IC50 (SW48) was greater than 350 µM and the inhibition in vivo at 400 mg/kg (Mus musculus [5]) was 99%. For the same compound, the IC50 (A-375) was 1.4 µM, the inhibition in vivo at 300 mg/kg (Mus musculus [6]) was 97% and the Survivors (Mus musculus [7]) was 1. The Survivors (Mus musculus [8]) was 0, the IC50 (HOS-TE85) was 23.6 µM and the IC50 (MKN-45) was 15.9 µM. It also gave a T/C (Mus musculus [9]) of 133%, a T/C (Mus musculus [10]) of 120% and an IC50 (PC-9) of 15.3 µM. It also gave a T/C (Mus musculus [11]) of 118%, an inhibition in vivo at 200 mg/kg (Mus musculus [12]) of 93% and an IC50 (PC-13) of 86.8 µM. For the same compound, the IC50 (HT-1080) was 0.53 µM, the Survivors (Mus musculus [13]) was 0 and the IC50 (COLO 320) was 1.4 µM. For the same compound, the Weight change (Mus musculus [14]) was 1 g, the IC50 (MCF7) was 1.75 µM and the IC50 (L1210) was 0.53 µM. The Weight change (Mus musculus [15]) was 1.7 g, the IC50 (PC-8) was 15.9 µM and the IC50 (OST) was 22.2 µM. It also gave an inhibition in vivo at 100 mg/kg (Mus musculus [16]) of 79%, a T/C (Mus musculus [17]) of 136% and an IC50 [18] of 5.2 µM. It also gave an IC50 (ST-KM-1) of 9.71 µM, an IC50 (KKLS) of 350 µM and an IC50 (QG-95) of 138 µM.

Work on `C[C@H]1O[C@@H](n2cc(F)c(=O)[nH]c2=O)[C@H](O)[C@@H]1O` [DOXIFLURIDINE] yielded a T/C (Mus musculus [19]) of 104%, a T/C (Mus musculus [20]) of 92% and an inhibition in vivo at 750 mg/kg (Mus musculus [21]) of 50%. The inhibition in vivo at 250 mg/kg (Mus musculus [22]) was 15%, the Weight change (Mus musculus [23]) was 2 g and the Weight change (Mus musculus [24]) was 0.8 g. It also gave a Weight change (Mus musculus [25]) of 2.5 g, an inhibition in vivo at 500 mg/kg (Mus musculus [26]) of 19% and a T/C (Mus musculus [27]) of 86%. For the same compound, the T/C (Mus musculus [28]) was 98%, the Survivors (Mus musculus [29]) was 0 and the Survivors (Mus musculus [30]) was 0. The T/C (Mus musculus [31]) was 88%, the Weight change (Mus musculus [32]) was 2.8 g and the Survivors (Mus musculus [33]) was 0. It also gave a Survivors (Mus musculus [34]) of 0, an inhibition in vivo at 62.5 mg/kg (Mus musculus [35]) of 8% and a Weight change (Mus musculus [36]) of 1.8 g. It also gave a Survivors (Mus musculus [37]) of 0 and an inhibition in vivo at 125 mg/kg (Mus musculus [38]) of 18%.
